The values that follow come from ChEMBL document CHEMBL1125645, “Specific bradycardic agents. 2. Heteroaromatic modifications in the side chain of specific bradycardic benzazepinones: chemistry, pharmacology, and structure-activity relationships” (1991).

Calls of active or inactive are those of the source. The calls are words filed in the database; no cut-off is given here.

The subject of test [1] is Rattus norvegicus. The test is described as follows: Bradycardic activity was evaluated in an anesthetized rat model as percent heart rate(beats/min) reduction 20 min after iv injection of 5 mg/kg. It counts as functional. An outline of the steps:
(§1)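 Male Chbb:THOM rats, 200-250 g, anesthetized with pentobarbital sodium 50 mg/kg ip, with the trachea cannulated and artificial respiration given. Heart rate was recorded continuously by an ECG-triggered beat-to-beat tachograph before and at 5 and 20 min after a single iv injection of 5 mg/kg. Values are % change from pre-dose, reported ± SEM.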

Test [2] relates to Rattus norvegicus. The test is described as follows: Hypotensive activity was evaluated in an anesthetized rat model as percent mean aortic blood pressure(mm hg) reduction 5 min after iv injection of 5 mg/kg of the compound; NA=Not active. It counts as functional, organism-based. Also on record: dose 5 mg/kg. Particulars: Artery. The essentials: (§2)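 In pentobarbital-anesthetized (50 mg/kg ip), artificially ventilated male Chbb:THOM rats (200-250 g), mean aortic pressure was measured through a carotid artery cannula connected to an electromechanical transducer. Readings were taken before and 5 min after 5 mg/kg iv. Values are % change from baseline, ± SEM.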

The species named for test [3] is Rattus norvegicus. The test is described as follows: Delta HR ratio measured as the ratio of delta HR(20 min)/delta HR (5 min). It counts as functional. The essentials: (§3)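 Duration-of-action index: the % heart-rate reduction at 20 min divided by that at 5 min after 5 mg/kg iv. Rats were male Chbb:THOM, pentobarbital-anesthetized and ventilated, with heart rate taken from an ECG-triggered tachograph.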

Test [4] concerns Rattus norvegicus. The test is described as follows: Bradycardic activity was evaluated in an anesthetized rat model as percent heart rate(beats/min) reduction 5 min after iv injection of 5 mg/kg. In kind it is functional. The essentials: as §1
The test system of test [5] is Rattus norvegicus. The test is described as follows: Bradycardic activity was evaluated in an anesthetized rat model as percent heart rate(beats/min) reduction 20 min after iv injection of 5 mg/kg of the compound; NA=Not active. It counts as functional, organism-based. Also noted: dose 5 mg/kg. The essentials:
as §1

Test [6] concerns Rattus norvegicus. The test is described as follows: Bradycardic activity was evaluated in an anesthetized rat model as percent heart rate(beats/min) reduction 5 min after iv injection of 5 mg/kg of the compound; NA=Not active. Also on record: dose 5 mg/kg. In kind it is functional, organism-based. The essentials:
as §1

For test [7], the system named is Rattus norvegicus. The test is described as follows: Hypotensive activity was evaluated in an anesthetized rat model as percent mean aortic blood pressure(mm hg) reduction 5 min after iv injection of 5 mg/kg. In kind it is functional, Artery. An outline of the steps:
as §2

In test [8] the test system is Rattus norvegicus. The test is described as follows: Bradycardic activity was evaluated in an anesthetized rat model as percent heart rate(beats/min) reduction 20 min after iv injection of 5 mg/kg of the compound; NA= Not active. In kind it is functional, organism-based. Also on record: dose 5 mg/kg. An outline of the steps:
as §1

A short description of test [9]: (§4) Ratio of heart rate reduction to mean arterial blood pressure reduction. In kind it is tissue-based. The essentials:
(§5)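 Selectivity parameter S: the % heart-rate reduction divided by the % mean arterial pressure reduction, both read 5 min after 5 mg/kg iv in anesthetized, ventilated male Chbb:THOM rats. Heart rate came from an ECG-triggered tachograph and pressure from a carotid cannula.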

A short description of test [10]: (§6) delta HR Ratio measured as the ratio of delta HR(20 min)/delta HR (5 min). The essentials:
as §3

Test [11] is described as follows: as §6. In kind it is functional. The essentials: as §3
Test [12] is filed under the species Rattus norvegicus. Described as §4. In kind it is functional. An outline of the steps:
as §5

`COc1cc2c(cc1OC)CC(=O)N(CCCN(C)CCc1ccncc1)CC2`: the “Delta HR” value with Rattus norvegicus [1] is on record as -21%; in the test with Rattus norvegicus [4], -10%. The “Delta MAP” value in the test with Rattus norvegicus [2] is “inactive”. In the test filed under Rattus norvegicus [3], the Ratio was 2.1.
Take `COc1cc2c(cc1OC)CC(=O)N(CCCN(C)Cc1ccccn1)CC2`: the “Delta MAP” value with Rattus norvegicus [2] is “inactive”. The “Delta HR” value in the test on Rattus norvegicus [5] and with Rattus norvegicus [6] was “inactive” throughout.
For the compound `COc1cc2c(cc1OC)CC(=O)N(CCCN(C)CCc1cncc3cc(OC)c(OC)cc13)CC2`, the “Delta HR” value in the test on Rattus norvegicus [1] and in the test on Rattus norvegicus [4] was -5% in each case. Moreover, in the test on Rattus norvegicus [2], the “Delta MAP” value was “inactive”. In addition, the Ratio in the test listed under Rattus norvegicus [3] was 1.
Consider `COc1cc2c(cc1OC)CC(=O)N(CCCN(C)Cc1cccnc1)CC2`, for which the “Delta MAP” value in the test on Rattus norvegicus [2] was “inactive”. In addition, the “Delta HR” value in the test on Rattus norvegicus [5] and in the test with Rattus norvegicus [6] was “inactive” in each case.
With `COc1cc2c(cc1OC)CC(=O)N(CCCN(C)CCCCn1ccnc1)CC2`, in the test on Rattus norvegicus [2], the “Delta MAP” value is “inactive”. Also, the “Delta HR” value with Rattus norvegicus [5] and in the test with Rattus norvegicus [6] was “inactive” each time.
Regarding `COc1cc2c(cc1OC)CC(=O)N(CCCN(C)CCc1c[nH]cn1)CC2`, the “Delta MAP” value with Rattus norvegicus [7] is recorded as -11%. The “Delta HR” value in the test on Rattus norvegicus [6] and in the test with Rattus norvegicus [8] was “inactive” throughout.
For the compound `COc1cc2c(cc1OC)CC(=O)N(CCCN(C)CCc1c[nH]c3c(C)cccc13)CC2`, the “Delta HR” value is -44% in the test with Rattus norvegicus [1] and -50% in the test on Rattus norvegicus [4]. For the same compound, the Selectivity in test [9] amounted to 1.9. In addition, in the test on Rattus norvegicus [7], the “Delta MAP” value is -26%. In [10], the Ratio is 0.88.
As to `COc1cc2c(cc1OC)CC(=O)N(CCCN(C)Cc1c(C)noc1C)CC2`, the “Delta HR” value in the test with Rattus norvegicus [1] is reported as -14%; with Rattus norvegicus [4], -5%. The “Delta MAP” value with Rattus norvegicus [2] is “inactive”. The Ratio in the test listed under Rattus norvegicus [3] is recorded as 2.8.
The like results for `COc1cc2c(cc1OC)CC(=O)N(CCCN(C)CCc1ccsc1)CC2` were, in that order, -19%, -24%, “inactive” and 0.79.
The like results for `COc1cc2c(cc1OC)CC(=O)N(CCCN(C)CCn1cnc3ccccc31)CC2` were, in that order, -15%, -10%, “inactive” and 1.5.
Take `COc1cc2c(cc1OC)CC(=O)N(CCCN(C)CCc1ccccn1)CC2`: the “Delta HR” value is recorded as -16% in the test on Rattus norvegicus [1] and -15% in the test on Rattus norvegicus [4]. For the same compound, the “Delta MAP” value in the test with Rattus norvegicus [2] is “inactive”. The Ratio in the test listed under Rattus norvegicus [3] was 1.1.
In the case of `COc1cc2c(cc1OC)CC(=O)N(CCCN(C)CCn1ccnc1)CC2`, in the test with Rattus norvegicus [2], the “Delta MAP” value was “inactive”. Further, the “Delta HR” value with Rattus norvegicus [5] and in the test with Rattus norvegicus [6] was “inactive” throughout.
As for `COc1cc2c(cc1OC)CC(=O)N(CCCN(C)CCc1cn(C)cn1)CC2`, the “Delta HR” value in the test on Rattus norvegicus [1] is on record as -11%; with Rattus norvegicus [4] it was -10%. For the same compound, the Ratio in [11] was found to be 1.1. Moreover, in the test filed under Rattus norvegicus [12], the Selectivity is on record as 1. In addition, the “Delta MAP” value in the test with Rattus norvegicus [7] is given as -10%.
For the compound `COc1cc2c(cc1OC)CC(=O)N(CCCN(C)CCc1scnc1C)CC2`, in the test with Rattus norvegicus [2], the “Delta MAP” value is “inactive”. In addition, the “Delta HR” value in the test with Rattus norvegicus [5] and in the test with Rattus norvegicus [6] was “inactive” each time.
Consider `COc1ccc2c(CCN(C)CCCN3CCc4cc(OC)c(OC)cc4CC3=O)csc2c1`, for which the entries for the “Delta HR” value with Rattus norvegicus [1] and in the test with Rattus norvegicus [4] were -60% and -67%, respectively. Further, the Ratio in [11] came out at 0.89. For the same compound, in the test listed under Rattus norvegicus [12], the Selectivity is 1.3. The “Delta MAP” value with Rattus norvegicus [7] is -52%.
